Assay results from ChEMBL document CHEMBL5096187, “Efficient Synthesis and Bioevaluation of Novel Dual Tubulin/Histone Deacetylase 3 Inhibitors as Potential Anticancer Agents” (J Med Chem, 2021).
The source made the active and inactive calls. No cut-off for these calls is given here.

Tests used:
B16-F10 [1] = assay: Inhibition of cell migration in mouse B16-F10 cells assessed as reduction in wound area ratio measured at 50 nM incubated for 24 hrs by wound healing assay; assay type: functional; design: scale not given: the % may be the effect or the level left
Procedure, shortened: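 Confluent B16-F10 monolayers, seeded overnight, were scratched with a pipette tip and washed to remove debris. Cells were then treated, and phase-contrast images were taken at 0 and 24 h. Migration distance or wound area measured manually against DMSO control; n = 3.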

[2] = target: T1, Protein deacetylase HDAC6 (Homo sapiens, UniProt Q9UBN7); assay: Inhibition of full length N-terminal GST-tagged human recombinant HDAC6 (1 to 1215 residues) expressed in Baculovirus infected Sf9 cells using Ac-Leu-Gly-Lys (Ac)-AMC as substrate pretreated for 5 mins followed by substrate addition and measured after 30 mins
T1 sequence (Q9UBN7 whole entry): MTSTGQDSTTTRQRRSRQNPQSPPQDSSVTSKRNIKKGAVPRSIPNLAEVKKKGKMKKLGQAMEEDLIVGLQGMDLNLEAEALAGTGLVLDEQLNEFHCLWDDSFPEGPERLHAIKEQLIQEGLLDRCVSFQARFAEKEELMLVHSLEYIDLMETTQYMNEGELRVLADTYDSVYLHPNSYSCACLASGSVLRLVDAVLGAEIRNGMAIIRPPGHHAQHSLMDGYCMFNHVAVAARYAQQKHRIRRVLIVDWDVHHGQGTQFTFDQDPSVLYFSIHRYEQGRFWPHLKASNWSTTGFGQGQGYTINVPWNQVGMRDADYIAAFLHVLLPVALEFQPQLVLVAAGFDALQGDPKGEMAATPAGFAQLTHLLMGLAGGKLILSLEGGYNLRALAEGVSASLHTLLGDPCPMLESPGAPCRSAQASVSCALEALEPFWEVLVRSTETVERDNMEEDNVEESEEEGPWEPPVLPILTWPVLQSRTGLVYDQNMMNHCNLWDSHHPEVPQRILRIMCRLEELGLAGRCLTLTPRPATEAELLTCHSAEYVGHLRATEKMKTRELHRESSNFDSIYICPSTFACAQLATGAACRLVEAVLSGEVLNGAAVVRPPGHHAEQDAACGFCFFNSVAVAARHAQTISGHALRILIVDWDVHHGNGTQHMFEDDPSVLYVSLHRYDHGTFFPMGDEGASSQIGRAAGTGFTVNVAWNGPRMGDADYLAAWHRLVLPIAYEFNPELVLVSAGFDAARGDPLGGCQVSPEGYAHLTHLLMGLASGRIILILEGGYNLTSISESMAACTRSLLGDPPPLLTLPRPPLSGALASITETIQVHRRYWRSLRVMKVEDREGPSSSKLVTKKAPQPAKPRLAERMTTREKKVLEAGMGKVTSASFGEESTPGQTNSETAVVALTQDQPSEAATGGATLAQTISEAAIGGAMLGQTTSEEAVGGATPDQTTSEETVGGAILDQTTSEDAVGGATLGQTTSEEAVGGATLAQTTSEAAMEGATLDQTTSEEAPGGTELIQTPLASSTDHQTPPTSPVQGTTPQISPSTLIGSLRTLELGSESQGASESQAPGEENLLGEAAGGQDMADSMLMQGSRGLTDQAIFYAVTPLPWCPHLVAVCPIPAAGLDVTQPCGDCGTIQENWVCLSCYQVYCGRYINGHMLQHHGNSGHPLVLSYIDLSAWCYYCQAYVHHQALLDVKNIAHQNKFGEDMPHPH
Procedure, shortened: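 HDAC6 at 15 ng/well in Tris buffer pH 8.0 with MgCl2, BSA, NaCl and KCl. Ten 3-fold dilutions preincubated 5 min at room temperature, then 10 μM Ac-Leu-Gly-Lys(Ac)-AMC for 30 min at 37 °C. IC50 by normalized dose–response nonlinear fit; performed at least three times.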

Tubulin (Sus scrofa) [3] = target: T2, Tubulin (Sus scrofa) (UniProt P02554+P02550); assay: Inhibition of pig brain tubulin polymerization measured after 20 mins by spectrometric method; settings: dose 0.8-25 µM, DDE = dose-dependent effect
T2 sequence (P02550 whole entry, looked up): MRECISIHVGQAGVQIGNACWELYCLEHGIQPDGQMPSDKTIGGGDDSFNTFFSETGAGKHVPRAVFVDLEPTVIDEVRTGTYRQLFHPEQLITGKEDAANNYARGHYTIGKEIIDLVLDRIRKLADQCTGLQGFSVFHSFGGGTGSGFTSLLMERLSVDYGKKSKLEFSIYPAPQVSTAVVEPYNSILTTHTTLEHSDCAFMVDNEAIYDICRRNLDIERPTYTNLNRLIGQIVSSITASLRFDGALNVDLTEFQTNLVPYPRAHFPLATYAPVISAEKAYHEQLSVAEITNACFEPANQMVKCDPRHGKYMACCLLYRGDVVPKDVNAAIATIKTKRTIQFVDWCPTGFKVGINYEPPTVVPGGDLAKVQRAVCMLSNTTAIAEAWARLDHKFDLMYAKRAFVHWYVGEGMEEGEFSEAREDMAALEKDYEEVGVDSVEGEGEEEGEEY
T2 sequence (P02554 whole entry, looked up): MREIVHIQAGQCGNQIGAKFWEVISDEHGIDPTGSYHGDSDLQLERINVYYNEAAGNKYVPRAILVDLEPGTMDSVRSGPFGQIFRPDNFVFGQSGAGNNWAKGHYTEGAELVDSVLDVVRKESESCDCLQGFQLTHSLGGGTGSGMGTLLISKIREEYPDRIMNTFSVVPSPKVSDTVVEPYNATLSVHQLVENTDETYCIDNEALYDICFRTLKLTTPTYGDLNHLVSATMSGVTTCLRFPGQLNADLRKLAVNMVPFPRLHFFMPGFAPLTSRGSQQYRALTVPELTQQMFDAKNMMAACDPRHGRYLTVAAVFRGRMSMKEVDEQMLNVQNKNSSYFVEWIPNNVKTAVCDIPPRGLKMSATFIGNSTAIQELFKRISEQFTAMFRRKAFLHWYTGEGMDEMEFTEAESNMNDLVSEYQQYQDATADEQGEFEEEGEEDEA
Procedure, shortened: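 Tubulin purified from pig brain microtubule protein (three assembly/disassembly cycles, then phosphocellulose chromatography). Tubulin mixed with compound in PEM buffer (100 mM PIPES, 1 mM MgCl₂, 1 mM EGTA) plus 1 mM GTP and 5% glycerol. Polymerization followed at 340 nm, 37 °C. Inhibition versus vehicle at 20 min; plateau absorbance used.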

B16-F10 [4] = assay: Induction of cell cycle arrest in mouse B16-F10 cells assessed as accumulation of cells in G2/M phase at 25 nM measured after 48 hrs by PI/RNaseA staining based flow cytometry analysis (Rvb= 5.76%); assay type: functional
[5] = Nephrotoxicity in C57BL/6 mouse assessed as effect on globulin GLO level in serum; assay type: toxicity; settings: in vivo
Histone deacetylase 8 = target: T3, Histone deacetylase 8 (Homo sapiens, UniProt Q9BY41); assay: Inhibition of full length C-terminal his-tagged human recombinant HDAC8 ([…]) expressed in baculovirus in Sf9 insect cells using Ac-Leu-Gly-Lys (Tfa)-AMC as substrate pretreated for 5 mins followed by substrate addition and measured after 30 mins
T3 sequence (Q9BY41 whole entry): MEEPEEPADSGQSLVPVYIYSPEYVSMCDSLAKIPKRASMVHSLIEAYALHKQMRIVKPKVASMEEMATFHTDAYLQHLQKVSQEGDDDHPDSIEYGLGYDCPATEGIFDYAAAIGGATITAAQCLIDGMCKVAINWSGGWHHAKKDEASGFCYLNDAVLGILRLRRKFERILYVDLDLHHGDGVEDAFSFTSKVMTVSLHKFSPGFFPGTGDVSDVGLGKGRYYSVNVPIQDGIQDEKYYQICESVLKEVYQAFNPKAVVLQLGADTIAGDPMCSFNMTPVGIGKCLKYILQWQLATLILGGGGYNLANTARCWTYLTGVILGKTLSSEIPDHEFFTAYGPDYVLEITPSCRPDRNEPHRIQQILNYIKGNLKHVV

B16-F10 [6] = assay: Induction of apoptosis in mouse B16-F10 cells assessed as late apoptotic cells at 25 nM incubated for 48 hrs by Annexin V-FITC/PI analysis (reference value: 0.00 %); assay type: functional
Tubulin (Sus scrofa) [7] = target: T2, Tubulin (Sus scrofa); assay: Inhibition of pig brain tubulin polymerization in mouse B16-F10 cells assessed as disruption of microtubule network at 100 nM measured for 6 hrs by immunofluorescence assay; assay type: cell-based
Procedure, shortened: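 B16-F10 cells on glass coverslips exposed 6 h to test agent or 0.1% DMSO vehicle, fixed in 4% paraformaldehyde, permeabilized with 0.2% Triton X-100 in PBS, blocked 30 min with goat serum, then anti-β-tubulin monoclonal 1 h at 37 °C, fluorescent secondary and DAPI nuclear stain. Microtubule network judged by fluorescence or confocal microscopy.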

[8] = In vivo inhibition of HDAC in tumor of mouse B16-F10 cells xenografted in C57BL/6 mouse assessed as increase in acetylated histone-H3 expression by […] immunohistochemistry method; assay type: functional; design: scale not given: the % may be the effect or the level left
Procedure, shortened: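 Tumors from the 14-day i.p. B16-F10 study were formalin-fixed and paraffin-embedded. Sections were deparaffinized, treated with 3% H2O2, and antigen-retrieved at pH 9 and 80 °C overnight. Blocked with milk, incubated with anti-Ac-H3 at 4 °C overnight, then IgG secondary and hematoxylin counterstain. Ac-H3-positive ratio quantified from images.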

Structure (SMILES): COc1cc(C(=O)c2csc(-c3ccc(NC(=O)CCCC(=O)Nc4ccccc4N)cc3)n2)cc(OC)c1OC
- Activity (B16-F10 [1]): 17.63%
- IC50 [2]: 31 µM
- inhibition (Tubulin (Sus scrofa) [3]): Dde
- Activity (B16-F10 [4]): 15.98%
- Activity [5]: Non-Toxic
- IC50 (Histone deacetylase 8): 11.6 µM
- Activity (B16-F10 [6]): 0%
- inhibition (Tubulin (Sus scrofa) [7]): Active
- Activity [8]: 36.7%
